Assay outcomes from PubChem.
This is a sample that favours compounds with a hit; in the whole collection about 2.6% have one here.
Runt-CBFb FRET: inhibitors of RUNX1 Runt–CBFb binding, primary screen, biochemical, FRET, Cerulean-Runt, Venus-CBFb, uHTS | Runt-related transcription factor 1 (Homo sapiens) + Core-binding factor subunit beta … | Cerulean-Runt/Venus-CBFb FRET ratio 530/480, 1 h | inhibition, % at 20 µM | 220,000 compounds, 0.46% hits | AID 1496, 2009;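 active = inhibition over about 50% at 20 µM in the single-dose screen, limit read from the data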;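 also: 0% = DMSO wells and 100% = excess unlabeled CBFb competitor control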
Target sequence (Q01196 whole entry, looked up): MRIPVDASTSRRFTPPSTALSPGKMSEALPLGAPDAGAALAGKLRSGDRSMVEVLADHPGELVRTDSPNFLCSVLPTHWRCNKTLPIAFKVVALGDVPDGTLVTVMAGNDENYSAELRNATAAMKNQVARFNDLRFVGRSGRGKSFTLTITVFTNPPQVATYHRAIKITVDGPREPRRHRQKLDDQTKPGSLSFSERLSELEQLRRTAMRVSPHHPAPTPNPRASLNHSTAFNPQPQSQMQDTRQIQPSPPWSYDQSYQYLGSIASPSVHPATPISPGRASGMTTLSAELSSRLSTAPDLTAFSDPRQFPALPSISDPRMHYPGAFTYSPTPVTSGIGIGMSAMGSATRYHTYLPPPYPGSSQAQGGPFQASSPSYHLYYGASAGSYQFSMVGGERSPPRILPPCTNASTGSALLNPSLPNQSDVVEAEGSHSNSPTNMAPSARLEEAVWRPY
Target sequence (Q13951 whole entry, looked up): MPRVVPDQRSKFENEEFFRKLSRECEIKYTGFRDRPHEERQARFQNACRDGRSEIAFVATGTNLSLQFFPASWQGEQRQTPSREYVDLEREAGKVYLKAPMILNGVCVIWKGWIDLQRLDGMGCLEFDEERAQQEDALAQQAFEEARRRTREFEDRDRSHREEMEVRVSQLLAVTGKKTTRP
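test system = Cerulean-Runt domain fusion protein, energy donor | probe or stimulus = Venus-CBFb binding partner, 100 nM | incubation = two 1 h room-temperature incubations shielded from light | detection = fluorescence energy transfer, 422 nm excitation, 530/480 nm emission | measure = loss of energy transfer signal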
Runt-SMMHC FRET: inhibitors of RUNX1 Runt–CBFb-SMMHC binding, primary screen, biochemical, FRET, Cerulean-Runt, Venus-CBFb-SMMHC, uHTS. Runt-related transcription factor 1 (Homo sapiens) + Core-binding factor subunit beta …. Cerulean-Runt/Venus-CBFb-SMMHC FRET ratio 530/480, 1 h. inhibition, % at 20 µM. 220,000 compounds, 0.74% hits. AID 1434, 2008;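 active = mean inhibition across duplicate retests at 20 µM reaching about 50%, limit read from the data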;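 also: 0% = DMSO wells and 100% = wells with excess untagged CBFb-SMMHC; inhibitors lower the FRET ratio by blocking Runt binding to CBFb-SMMHC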
IMP-1 inh: IMP-1 metallo-beta-lactamase inhibitors, primary screen, biochemical, epi-absorbance readout, Pseudomonas aeruginosa enzyme; purified IMP-1, nitrocefin hydrolysis, epi-absorbance fluorescence; inhibition, % at 5.6 µM; metallo-beta-lactamase IMP-1 (Pseudomonas aeruginosa); 290,000 compounds, 0.45% hits;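 active = inhibition above the mean plus 3 SD of all compounds in the same screening run, cut at about 4.5% in these data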;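 also: 0% = IMP-1 with DMSO and 100% = DMSO wells lacking enzyme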
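Assay system: purified recombinant IMP-1 beta-lactamase. Input: IMP-1 0.2 nM before substrate addition. Buffer or medium: Zinc- and detergent-supplemented HEPES buffer, pH 7.1. Schedule: 25 °C, 15 min preincubation, 25 min reaction. Signal: Epi-absorbance fluorescence, 480 nm excitation, 530 nm emission. Evaluation: percent inhibition from optical density relative to buffer-blank wells.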
RanGTP-Imp inh: inhibitors of RanGTP-importin-beta interaction, primary screen, biochemical, FRET, CFP-Ran, YFP-importin-beta, homogeneous; Ran GTPase (GTP-bound) - importin-beta complex; cell-free CFP-Ran/YFP-importin-beta FRET ratio; inhibition, % (test concentration not listed); 300,000 compounds, 1.1% hits;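 active = more than half of the replicate wells show a fall in the fluorescence ratio signal beyond about 16%, limit read from the data, passing the limit was not always enough; inconclusive = exactly half of the replicate wells pass the set limit; inactive = fewer than half of replicates pass the limit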;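 also: 0% = DMSO wells and 100% = Ran loaded with GDP instead of GTP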
VIM-2 inhibitor: VIM-2 metallo-beta-lactamase inhibitors, primary screen, biochemical, epi-absorbance readout, Pseudomonas aeruginosa enzyme; purified VIM-2, nitrocefin hydrolysis, epi-absorbance fluorescence; inhibition, % at 5.6 µM; 290,000 compounds, 0.89% hits; AID 1527, 2009;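 active = inhibition above the mean of all tested compounds plus 3 SD, cutoff set per screening run, cut at about 7.5% in these data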;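 also: red hydrolysis product quenches plate fluorescence so inhibitors raise well fluorescence; 0% = enzyme with DMSO and 100% = DMSO without enzyme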
An asterisk follows results filed as active; ? = inconclusive; . = no result shown; ! = not active in a repeat.

SMILES	Runt-CBFb FRET	Runt-SMMHC FRET	IMP-1 inh	RanGTP-Imp inh	VIM-2 inhibitor
COc1ccc(C(=O)CSc2nnc3ccc(-c4ccccn4)nn23)cc1	1	2	-1	0	2
N#Cc1c(-c2ccccc2)cc2nc3ccccc3n2c1N	7	10	1	17*	-1
Cc1ccc(Cl)cc1N1CCN(C(=O)c2noc(C(C)C)c2[N+](=O)[O-])CC1	.	.	-1	5	-1
CCOc1ccc(NC(=O)CN(C)S(=O)(=O)c2ccc3c(c2)CCC(=O)N3)cc1	2	60*	-4	0	-2
Cc1cc(C)cc(NC(=S)N2CCN(S(=O)(=O)c3ccccc3)CC2)c1	.	.	-3	.	-5
COC(=O)c1ccccc1NC(=O)c1ccc2c(c1)OCCCO2	.	.	1	2	2
CC(C)(C)c1ccc(C(=O)NNc2cc(N3CCOCC3)nc(N3CCOCC3)n2)cc1	-1	-6	-2	85*	-7
COc1ccc(C(=O)Oc2ccc3ccc(=O)oc3c2)cc1	.	.	-1	0	0
COc1cc2nc(N3CCN(C(=O)c4ccco4)CC3)nc(N)c2cc1OC	0	-1	-2	25*!	0
CCN(C(=O)N1CCOCC1)c1ccccc1C	.	.	-3	-2	-1
COc1ccc(C(=O)NCCNc2nc3ccc(C)cc3cc2C#N)cc1OC	.	.	-4	77*	-3
CCC(C)NC(=O)c1c(N)n(/N=C/c2ccccn2)c2nc3ccccc3nc12 (stereo not drawn)	1	-1	-3	?	-4
Cc1oc2c(C)c3oc(=O)c(CCC(=O)NCCCN4CCOCC4)c(C)c3cc2c1C	.	.	-2	?	5
COCCN(C(=O)CN1CCc2ccccc2C1)c1c(N)n(Cc2ccccc2)c(=O)[nH]c1=O	27	74*	-2	7	-1
COc1ccc(C(=O)NNC2=CC(=O)CC(C)(C)C2)cc1OC	4	2	-2	26*	-8
O=C1CN(C(=O)CNC(=O)c2ccc(Cl)cc2Cl)CCN1	.	.	-1	0	-1
COc1cc2c(cc1OC)CN(CC(=O)Nc1cccc(C)c1)CC2	7	21	0	32*	-2
Cc1ccc(C(=O)N(C)CC(=O)Nc2ccc(N3CCOCC3)cc2)s1	.	.	.	2	.
CC(C)OC(=O)C[N+](C)(C)CCN1C(=O)C2C(c3ccccc3)C=CC(c3ccccc3)C2C1=O (stereo not drawn)	0	10	13*	5	1
COc1ccccc1NC(=O)NC1CCS(=O)(=O)C1 (stereo not drawn)	.	.	-6	0	-4
CCOC(=O)c1ccc(NC(=O)NNS(=O)(=O)c2cc(OC)ccc2OC)cc1	.	.	-6	3	-3
O=C1NN(c2ccc(Br)cc2)C(=O)/C1=C\c1ccc(O)cc1O	.	.	-4	142*	0
CCNNC(=O)C(O)(Cc1ccccc1)Cc1ccccc1	.	.	-4	-1	-4
Cc1ccc(NCC(=O)c2ccc(C)cc2)cc1	.	.	36*	2	6
CCOC(=O)c1c(NC(=O)C2COc3ccccc3O2)sc2c1CCN(Cc1ccccc1)C2 (stereo not drawn)	49	48	-4	90*	-1
SMILES	Runt-CBFb FRET	Runt-SMMHC FRET	IMP-1 inh	RanGTP-Imp inh	VIM-2 inhibitor
Cc1ccc2c(c1)C(=O)CCCCC(=O)N2	0	-3	-1	-1	-1
CCc1ccc(-c2cc(C(F)(F)F)n3nc(C(=O)Nc4c(C)nn(Cc5ccc(F)cc5)c4C)cc3n2)s1	11	13	1	58*	1
COc1cccc(N=c2oc3cc(O)ccc3cc2C(=O)NCC2CCCO2)c1 (stereo not drawn)	52*	90*	0	180*	2
CCOC(=O)c1c(N)n(CC(C)NC(=O)C2CC2)c2nc3ccccc3nc12 (stereo not drawn)	74*	163*	-1	.	4
O=C(Nc1ccc(F)c(F)c1)c1cc(S(=O)(=O)N2CCN(c3ccccn3)CC2)ccc1F	2	1	4.6*	-1	1
Cc1ccc(-n2c(=O)c(C#N)cc3c(=O)n4cccc(C)c4nc32)cc1	122*	59*	-2	93*	-6
N#CCc1nc(-c2cc3ccccc3oc2=O)cs1	3	0	-4	177*	-1
CN(Cc1ccccc1)C(=O)CCn1c(=O)c2cccn2c2cccnc21	.	.	-1	2	2
COc1ccc(CNc2c(C(=O)O)cnc3c2cnn3C)cc1	0	-3	-3	5	9.9*
COc1ccc2c(c1)c1ccc3c(c1n2C)C(=O)C=CC3=O	64*	41	-2	.	5
S=c1[nH]nc(-c2ccco2)n1/N=C/C(Cl)=C/c1ccccc1	7	11	-3	6	8.1*
COc1ccccc1CNC(=O)c1ccccc1NC(=O)C1=C(C)OCCS1	.	.	-4	-5	-1
COc1cccc(C(=O)Nc2cccc(-c3ccc(N4CCOCC4)nn3)c2)c1OC	.	.	.	2	.
COC(=O)c1c(NC(=O)Cc2cccs2)sc2c1CCCC2	0	4	4.5*	7	1
CC(C)(c1ccccc1)c1ccc(OCCN2CCOCC2)cc1	.	.	4.9*	1	1
COCCNC(=O)c1c(N)n(CCCn2ccnc2)c2nc3ccccc3nc12	40	41	-1	113*	7
O=C(c1cc2nc(-c3ccccc3)cc(C(F)(F)F)n2n1)N1CCN2CCCC2C1 (stereo not drawn)	.	.	-5	2	9.1*
CN1CCN(CCc2nc3cc(NC(=O)COc4ccc([N+](=O)[O-])cc4)ccc3n2C)CC1	.	.	-3	2	-2
CCOC(=O)c1c(C)oc2c(F)c(F)c(F)c(F)c2c1=O	-1	0	8.8*	1	-2
COCCn1c(=N)c(C(=O)NCc2ccco2)cc2c(=O)n3cc(C)ccc3nc21	.	.	-4	-4	3
OCCSc1nc(-c2cccnc2)nc2ccccc12	-2	4	-2	2	7.7*
COc1ccccc1N(C)S(=O)(=O)c1ccc(Cl)c(C(=O)Nc2cccc(C)n2)c1	.	.	.	8	.
CCCS(=O)(=O)N1CCCC(C(=O)Oc2ccc(Cl)cc2)C1 (stereo not drawn)	.	.	-1	3	-1
